From article PMC2740399 (American Journal of Physiology - Cell Physiology, 2009)

Key:
[1] = tested on: HA-tagged XGnRHR; experiment: Cell surface expression of HA-XGnRHR; type: cell-based, Xenopus laevis; conditions: HeLa
[2] = tested on: HA-tagged XGnRHR; experiment: Trafficking, anti-HA loading with agonist present; type: cell-based, Xenopus laevis; conditions: HeLa; 10^−7 M GnRH II with anti-HA, 0–60 min, 37°C
[3] = biological target: T1, HA-tagged hGnRHR (Homo sapiens, UniProt P30968); experiment: Cell surface expression / PCSE of HA-hGnRHR after 18 h ligand exposure; type: cell-based; conditions: HeLa
T1 sequence (P30968 1-328): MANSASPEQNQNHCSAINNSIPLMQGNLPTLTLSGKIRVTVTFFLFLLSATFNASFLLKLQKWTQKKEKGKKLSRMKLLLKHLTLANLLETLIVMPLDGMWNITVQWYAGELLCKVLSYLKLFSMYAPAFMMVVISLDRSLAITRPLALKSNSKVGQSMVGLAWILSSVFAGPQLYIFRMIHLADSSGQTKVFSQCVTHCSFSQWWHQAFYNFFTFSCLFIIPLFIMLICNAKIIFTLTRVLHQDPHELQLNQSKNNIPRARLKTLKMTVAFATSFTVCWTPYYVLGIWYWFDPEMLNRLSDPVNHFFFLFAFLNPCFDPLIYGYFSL

[4] = biological target: T2, HA-tagged h.XGnRHR (hGnRHR with added XGnRHR COOH tail) (Homo sapiens, UniProt P30968); experiment: Cell surface expression / PCSE of HA-h.XGnRHR after 18 h ligand exposure; type: cell-based, human/Xenopus laevis; conditions: HeLa
T2 sequence (P30968 1-328): T1 sequence (P30968 1-328)

[5] = tested on: A261K.hGnRHR; experiment: Cell surface expression of A261K.hGnRHR; type: cell-based, human; conditions: HeLa; 18 h, 10^−7 M IN3
[6] = tested on: A261K.h.XGnRHR; experiment: Cell surface expression of A261K.h.XGnRHR; type: cell-based, human/Xenopus laevis; conditions: HeLa; 18 h, 10^−7 M IN3
[7] = tested on: HA-tagged h.XGnRHR; experiment: Internalization of anti-HA preloaded receptor; type: cell-based, human/Xenopus laevis; conditions: HeLa, 60 min, 37°C; for block of GnRH-stimulated internalization: antagonist 10^−7 M with GnRH 10^−9 M
[8] = biological target: T3, HA-tagged mGnRHR (Mus musculus, UniProt Q01776); experiment: Internalization of anti-HA preloaded receptor; type: cell-based; conditions: HeLa, 60 min, 37°C; for block of GnRH-stimulated internalization: antagonist 10^−7 M with GnRH 10^−9 M
T3 sequence (Q01776 1-327): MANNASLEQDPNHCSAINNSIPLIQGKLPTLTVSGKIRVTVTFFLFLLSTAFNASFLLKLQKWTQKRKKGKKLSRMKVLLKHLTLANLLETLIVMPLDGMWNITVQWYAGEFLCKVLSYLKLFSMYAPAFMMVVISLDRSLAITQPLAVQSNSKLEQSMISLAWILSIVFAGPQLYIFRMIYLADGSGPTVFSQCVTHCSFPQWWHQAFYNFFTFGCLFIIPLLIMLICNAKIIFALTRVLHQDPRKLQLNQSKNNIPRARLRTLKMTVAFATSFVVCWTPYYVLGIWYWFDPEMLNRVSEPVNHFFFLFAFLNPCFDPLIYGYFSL

[9] = biological target: T1, HA-tagged hGnRHR; experiment: Whole cell expression of HA-hGnRHR; type: cell-based; conditions: HeLa; 18 h, 10^−7 M; not shown
[10] = tested on: HA-tagged h.XGnRHR; experiment: Whole cell expression of HA-h.XGnRHR; type: cell-based, human/Xenopus laevis; conditions: HeLa; 18 h, 10^−7 M; not shown
[11] = tested on: GnRHR point mutants that cause hypogonadotropic hypogonadism; conditions: cited from earlier work
[12] = tested on: wild-type GnRHR; conditions: cited from earlier work
[13] = biological target: T3, HA-tagged mGnRHR; experiment: Cell surface expression of HA-mGnRHR; type: cell-based; conditions: HeLa, 10^−7 M GnRH, 37°C
[14] = tested on: HA-tagged h.XGnRHR; experiment: Trafficking, anti-HA loading with agonist present; type: cell-based, human/Xenopus laevis; conditions: HeLa; 10^−7 M GnRH with anti-HA, 0–60 min, 37°C
[15] = tested on: HA-A261K-h.XGnRHR; experiment: Trafficking, anti-HA loading with agonist present; type: cell-based, human/Xenopus laevis; conditions: HeLa; 10^−7 M GnRH with anti-HA, 0–60 min, 37°C
[16] = tested on: HA-A261K h.XGnRHR; experiment: Internalization of anti-HA preloaded receptor; type: cell-based, human/Xenopus laevis; conditions: HeLa, 60 min, 37°C
Outline: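 HeLa cells transduced day after plating with adenovirus (1–3 pfu/nl, 6 h) carrying exofacially HA-tagged, G protein-uncoupled receptor; assayed next day. Surface receptors prelabelled 60 min with mouse anti-HA (1:200) in DMEM/2% BSA at ~21°C, washed, then treated at 37°C. Cells were fixed, permeabilized, given Alexa 488 secondary plus DAPI, and stained inclusions quantified by automated ×10 imaging. Data are 3–4 wells.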

[17] = 10^−7 M IN3, fluorescence immunohistochemistry, automated imaging

(His^5, Trp^7, Tyr^8)GnRH [GnRH II]
time to maximal effect on cell surface expression ([1]; 10^−7 M GnRH II, 37°C): 120 min
time to significant reduction in cell surface expression ([1]; 10^−7 M GnRH II, 37°C): 10 min
reduction in cell surface expression ([1]; 10^−7 M GnRH II, 37°C, data with and without IN3 pretreatment pooled): rapid reduction
inclusion count (effect of agonist) [2]: increased

Cc1cc(C)cc(-c2[nH]c3ccc(C(C)(C)C(=O)N4CC5CCC4CC5)cc3c2[C@H](C)CNCCc2ccncc2)c1 [IN3, (2S)-2-[5-[2-(2-azabicyclo[2.2.2]oct-2-yl)-1,1-dimethy-2-oxoethyl]-2-(3,5-dimethylphenyl)-1H-indol-3-yl]-N-(2-pyridin-4-ylethyl)propan-1-amine]
cell surface expression (effect of ligand) [3, 17]: greatly increased
PCSE (proportional cell surface expression) ([3]; 10^−7 M, increased from 1.6% (control), n = 3 experiments): 11%
PCSE increase ([3]; 10^−7 M, vs control, 'almost 7-fold'): ~7 fold
cell surface expression (effect of ligand) [4, 17]: greatly increased
PCSE (proportional cell surface expression) ([4]; 10^−7 M, increased from 6.3% (control), n = 3 experiments): 17.6%
cell surface expression after preincubation (effect of IN3) ([1]; 18 h preincubation, 10^−7 M IN3, not shown): did not alter expression
effect of IN3 on cell surface expression [5]: pronounced increase
effect of IN3 on cell surface expression [6]: pronounced increase
block of GnRH-stimulated internalization [7]: blocked
block of GnRH-stimulated internalization [8]: blocked
whole cell expression (effect of ligand) [9]: no measurable effect
whole cell expression (effect of ligand) [10]: no measurable effect
rescue of signaling [11]: “rescues” signaling via most of these mutants
signaling via wild-type GnRHR [12]: increases signaling

cetrorelix
block of GnRH-stimulated internalization [7]: blocked
internalization (effect of peptide antagonist alone) ([7]; cetrorelix 10^−7 M): not increased by a peptide antagonist
block of GnRH-stimulated internalization [8]: blocked
internalization (effect of peptide antagonist alone) ([8]; cetrorelix 10^−7 M): not increased by a peptide antagonist

gonadotropin-releasing hormone [GnRH]
reduction in cell surface expression, IN3-pretreated cells ([13]; after 18 h 10^−7 M IN3): pronounced reduction
reduction in cell surface expression ([13]; no IN3 pretreatment): reduced expression
inclusion count (effect of agonist) [14]: increased
receptor distribution (effect of GnRH) [15]: no measurable effect
internalization (effect of 10^−9 M GnRH) ([7]; 10^−9 M GnRH): increased
internalization (effect of 10^−9 M GnRH) ([8]; 10^−9 M GnRH): increased
internalization (effect of 10^−9 M GnRH) [16]: did not increase internalization
